High-throughput results deposited in PubChem BioAssay by several laboratories.
MIN6 prolif: inducers of MIN6 beta-cell proliferation, primary screen, ATP luminescence, uHTS | MIN6 cells proliferation, ATPlite luminescence, 48 h; cells starved in 0.2% serum; 100% = growth in 10% serum | proliferation, % at 10 µM | 330,000 compounds, 0.29% hits;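 active means compounds whose signal lies at least 3.5 SD above the mean of all wells on their plate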;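 further: 0% = DMSO-treated cells in low-serum medium and 100% = 10% serum control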
DAGLB inhibitor: DAGLB lipase inhibitors, primary screen, biochemical, fluorescence, HTS; Diacylglycerol lipase-beta (Homo sapiens), Q8NCG7; HEK293T DAGLB membrane lysate, EnzChek fluorogenic substrate; inhibition, % at 5.17 µM; 340,000 compounds, 0.059% hits; in the data active means inhibition above about 34%;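 further: 0% = enzyme with vehicle and 100% = wells lacking enzyme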
NRP1-CendR mod: modulators of CendR peptide binding to NRP-1, primary screen, biochemical, fluorescence polarization, uHTS. FAM-RPARPAR peptide binding to NRP-1. 360,000 compounds, 0.85% hits. AID 602438, 2012. Neuropilin-1 (Homo sapiens), O14786. inhibition, % at 25 µM;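 active means inhibition or corrected inhibition above about 18%, plus a signal ratio from 0.5 to 1.5, limit read from the data, passing the limit was not always enough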
Myeloid diff 2: induction of myeloid progenitor differentiation, primary screen, cell-based, flow cytometry, MLPCN library | ER-HoxA9 myeloid progenitors, lysozyme-GFP differentiation | calls only at 10 µM | 360,000 compounds, 1% hits;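 active means normalized GFP-positive differentiation at or above the plate's own cutoff, the solvent-only control mean plus 3 SD; inconclusive means no clear call, values can overlap the other calls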;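 further: cells exposed to compound for four days before flow analysis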
MT1-MMP act inh: blockers of MT1-MMP proenzyme processing, primary screen, HT1080 RFP-PRO-GFP cells, GFP/RFP fluorescence; GFP/RFP ratio change, % at 20 µM; Matrix metalloproteinase-14 (Homo sapiens), P50281; GFP/RFP ratio fluorescence, overnight; percent of plate control window, DMSO zero; 360,000 compounds, 0.061% hits;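 active means GFP/RFP ratio change of at least 30% with cell ATP level not reduced by more than half and red fluorescence within 50% of control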
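Assay system: HT1080 RFP-PRO-GFP cells. Benchmarks: DMSO vehicle wells and RFP-L50D-GFP reporter cell wells. Times: overnight cell settling, then overnight compound exposure, 37 °C, 5% CO2. Compound: 20 µM single dose, 1% DMSO. Read-out basis: GFP/RFP fluorescence ratio.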
SENP1 inh: human SENP1 catalytic domain inhibitors, primary screen, biochemical, FRET, uHTS | Sentrin-specific protease 1 (Homo sapiens), Q9P0U3 | recombinant SENP1 catalytic domain, CyPet-SUMO1-YPet FRET cleavage | inhibition, % at 10 µM | 360,000 compounds, 0.21% hits | AID 624204, 2012;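 active means inhibition at least 30% at 10 µM, raw YFP signal under a set limit, fluorescence ratio 0.5 to 1.5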;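 further: 0% = enzyme with DMSO and 100% = no enzyme wells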
Target sequence (Q9P0U3 419-644 limits assumed): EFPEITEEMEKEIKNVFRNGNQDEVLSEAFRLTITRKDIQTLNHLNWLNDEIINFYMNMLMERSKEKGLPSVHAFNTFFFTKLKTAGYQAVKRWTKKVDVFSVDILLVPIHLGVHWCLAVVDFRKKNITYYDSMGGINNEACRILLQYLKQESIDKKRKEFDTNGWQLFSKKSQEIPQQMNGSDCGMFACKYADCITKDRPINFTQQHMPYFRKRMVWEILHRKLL
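Test system: human SENP1 catalytic domain; medium: Tris pH 8 buffer plus EDTA, NaCl, BME, BSA, NP40, catalase; incubation: 50 min reaction at room temperature; technique: FRET, CFP and YFP emission; controls: no-enzyme low control and enzyme-plus-DMSO high control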
* = called active by the depositor; i = inactive; ? = inconclusive; . = not tested or not shown; + = active, no number. In the library only some 2.4% were active in any assay of this set; here they are far more common.

SMILES	MIN6 prolif	DAGLB inhibitor	NRP1-CendR mod	Myeloid diff 2	MT1-MMP act inh	SENP1 inh
C#CCOCCOCCOCCNc1nc(N2CCN(C(=O)C([C@@H](C)O)n3cc([C@@H](N)CCCCN)nn3)CC2)nc(N2CCN(C(=O)[C@H](CCC(=O)O)n3cc([C@@H](N)[C@H](C)CC)nn3)CC2)n1 (stereo partly specified)	1.0	-2.5	-18.2	+	2.6	1.0
CC(C)CC(COCc1ccc([N+](=O)[O-])cc1)N1CCN(C(=O)c2ccc(C(F)(F)F)cc2)CCC1=O (stereo unspecified)	-8.1	-1.6	22.6*	i	1.2	0.5
C=CCn1c(SCC(=O)Nc2ncc(Cc3ccc(Br)cc3)s2)nnc1-c1ccncc1	-1.4	3.5	23.4*	i	6.0	-3.6
CCCCn1c(NC(=O)c2ccco2)c(S(=O)(=O)c2ccc(C)cc2)c2nc3ccccc3nc21	.	5.3	-160.4	+	-40.7	-25.1
Cc1cccc(C)c1NC(=O)Cn1cnc2c(=O)n(C)c(=O)n(C)c21	-2.2	-1.1	9.0	i	-0.6	0.3
Cc1ccccc1/C=C/c1nc2ccccc2c(=O)n1CCc1ccccc1	.	-5.0	39.5*	i	-4.6	1.3
O=c1cc(-c2ccccc2)oc2cc(O)ccc12	.	1.3	3.8	i	-9.9	21.0
COc1ccccc1/C=C(\NC(=O)c1ccc(OC)c(OC)c1)C(=O)Nc1cccc([N+](=O)[O-])c1	-3.4	2.3	-5.6	i	0.5	-15.7
Cc1ccc2c(C)c(C(=O)Nc3ccc(S(N)(=O)=O)cc3)oc2c1C	2.9	0.2	39.6*	i	3.4	0.4
COc1ccc(-n2nc3c(N)n[nH]c3cc2=O)cc1	0.3	1.7	28.6*	i	-0.7	21.7
CCNc1nc(Cl)nc(NNC(=O)C(C)Oc2ccccc2)n1 (stereo unspecified)	0.0	-1.6	-0.5	i	-2.6	3.0
COc1cccc(NC(=S)N(CCc2c(C)[nH]c3ccc(C)cc23)Cc2cccs2)c1	-6.1	-7.2	-1.4	i	-0.3	-0.9
O=C(NC1CC1)C1CC(=O)N(c2cccc(Cl)c2)C1 (stereo unspecified)	-1.1	-1.0	11.6	+	-3.9	2.0
NNC(=O)c1[nH]c2ccc([N+](=O)[O-])cc2c1-c1ccccc1	-6.2	-32.1	23.6*	i	0.0	-0.3
Cc1nc2ccccc2c(=O)n1CCc1ccccc1	-0.8	0.1	14.4	i	-4.7	-20.5
C[C@H]1CCC[C@@]2(O[C@@H](CCO)C[C@@H](O)[C@@H]2O)O1	-0.4	-2.5	24.6*	i	1.7	0.5
c1ccc(Cn2c(-c3ccccc3)nc3nc4ccccc4nc32)cc1	-1.8	-2.4	-3.6	i	-3.3	-19.3
Cn1c(N)c(S(=O)(=O)N2CCN(c3ccccc3Cl)CC2)c(=O)n(C)c1=O	2.2	2.4	26.6*	i	2.0	0.4
Cc1cc(C)n(-c2nnc(NCc3ccc(Cl)cc3)nn2)n1	-4.1	9.1	30.0*	i	0.0	2.6
O=[N+]([O-])c1ccc(Oc2ccc(S(=O)(=O)Nc3ccccc3)cc2)cc1	0.0	-2.0	-10.2	i	-5.1	1.8
COc1cccc2cc(-c3nnc(SCC(=O)Nc4ccc(NC(C)=O)cc4)n3C)oc12	0.0	1.7	-15.6	i	3.6	0.7
Nc1cccc(C(=O)OCC(=O)Nc2cccc3c2C(=O)c2ccccc2C3=O)c1	-0.9	-3.0	24.8	i	-11.0	32.6*
Cc1cnc(C(=O)OCC(=O)N2CCC(C)CC2)cn1	2.2	-0.8	23.4*	i	-2.4	-3.5
CC(=O)Oc1cc2c(c3ccccc13)CCC2=O	.	0.3	30.9*	i	2.0	11.3
O=C(NC1CCCCC1)c1ccc([N+](=O)[O-])o1	0.0	-2.2	0.3	+	1.8	0.0
SMILES	MIN6 prolif	DAGLB inhibitor	NRP1-CendR mod	Myeloid diff 2	MT1-MMP act inh	SENP1 inh
Cc1ccc(C(c2c(C)nn(-c3ccccc3)c2N)c2c(C)nn(-c3ccccc3)c2N)cc1	-0.5	-1.3	30.2*	i	-5.2	0.9
O=C(Nc1ccccc1)c1cc(C2CCCN(C(=O)c3ccc4c(c3)CCO4)C2)on1 (stereo unspecified)	.	.	-4.5	i	-2.2	-0.9
O=C(NCc1ccc(Cl)cc1)c1cc(=O)[nH]c2ccccc12	0.6	0.8	6.3	i	1.4	3.6
CC1CC(C)CN(CCCNC(=O)CN2C(=O)CSc3ccc(S(=O)(=O)N4CCOCC4)cc32)C1 (stereo unspecified)	-0.7	-0.8	18.8*	i	0.5	1.1
CC(C)(C)NC(=O)NC(=O)CSc1cccc(C(F)(F)F)c1	-3.3	-0.5	-2.0	i	0.7	3.1
CCN1/C(=C/c2ccc3cc(C)ccc3[n+]2C)Sc2ccc3sccc3c21	.	2.4	-129.4	i	-6.4	44.1*
CN1C(=O)C(C)(C)c2cc(S(=O)(=O)N3CCN(c4cccc(Cl)c4)CC3)ccc21	-5.4	1.2	-6.8	+	1.9	2.1
CC(=O)N1CCc2cc(S(=O)(=O)CCC(=O)Nc3cc(C)cc(C)c3)ccc21	-4.5	-4.4	0.0	?	-2.3	3.4
COc1ccccc1C(=O)Nn1c(C2CCC2)nc2ccccc2c1=O	-2.2	1.0	3.6	i	-4.1	1.0
CS(=O)(=O)c1cnc(-c2ccccc2)nc1Oc1ccc(F)cc1	-1.4	0.1	-11.7	i	0.9	3.7
Nc1ncnc2[nH]c(=S)[nH]c12	.	-1.8	28.8*	i	-3.0	-3.6
N/C(=N/OC(=O)c1ccc(Cl)cc1)c1ncc([N+](=O)[O-])s1	-4.0	.	-5.1	+	2.5	4.8
Cc1ccc2c(c1)C(c1ccncc1)=NNC(c1ccc(F)cc1)=N2	-0.7	-0.1	35.8*	i	1.1	0.9
COC(=O)[C@]1(C)N[C@H](CN(C)C(=O)c2ccccc2)[C@@H]2C(=O)N(Cc3ccccc3)C(=O)[C@@H]21	0.2	0.5	-15.5	i	3.3	1.1
CCCN=C1N(CC)C[C@@H]2[C@@H]3C(=O)N(C)C(=O)[C@@H]3[C@](C)(C(=O)OC)N12	.	1.5	0.5	i	4.9	2.1
Cc1nc(S/C(=C/c2ccc(-c3ccc(C(=O)O)cc3)o2)C(=O)O)n[nH]1	-2.8	-0.3	-89.3	i	1.2	-36.2
Cc1cc(C)n(CC2CC(=O)N(c3ccccc3)C2=O)n1 (stereo unspecified)	-2.3	-4.9	29.2*	i	-2.3	1.1
O=C(c1ccc(Cn2cnnn2)cc1)N1CCCC(Nc2ccc(F)c(F)c2)C1 (stereo unspecified)	-2.3	0.3	-6.8	i	-3.9	0.5
CC1CCC/C(=C\Nc2ccc(O)cc2)C1=O (stereo unspecified)	-2.7	5.9	2.7	+	16.0	-4.6
CNC(=S)N1N=C(c2ccc(Br)cc2)CC1c1ccc(Br)cc1 (stereo unspecified)	-5.8	-10.4	10.5	i	-12.3	3.1
